An excerpt weighted towards active compounds, which were near 3.1% of everything screened.
hERG protect: hERG rescue from dofetilide block, primary screen, cell-based, CHO-hERG, FluxOR thallium flux, dofetilide IC70; dofetilide IC70 present; Voltage-gated inwardly rectifying potassium channel KCNH2 (Homo sapiens), Q12809; activation (rescue from dofetilide block), less the hit threshold, % at 10 µM; 310,000 tested, 0.51% active;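 active means activation above the mean of controls blocked by dofetilide plus 5 SD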;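 further: thallium influx through hERG after potassium depolarization seen as dye fluorescence rise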
KCNQ1 pot: potentiators or activators of KCNQ1 channel, primary screen, cell-based, thallium flux, high-throughput; B-score at 10 µM; CHO-K1 KCNQ1, thallium flux FluxOR fluorescence; active compounds read high; Potassium voltage-gated channel subfamily KQT member 1 (Homo sapiens), P51787; 310,000 tested, 0.35% active;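 active means fluorescence ratio B-score, a plate-corrected score, at least three library SD, with initial intensity B-score within 5 SD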
Target sequence (P51787 whole entry, looked up): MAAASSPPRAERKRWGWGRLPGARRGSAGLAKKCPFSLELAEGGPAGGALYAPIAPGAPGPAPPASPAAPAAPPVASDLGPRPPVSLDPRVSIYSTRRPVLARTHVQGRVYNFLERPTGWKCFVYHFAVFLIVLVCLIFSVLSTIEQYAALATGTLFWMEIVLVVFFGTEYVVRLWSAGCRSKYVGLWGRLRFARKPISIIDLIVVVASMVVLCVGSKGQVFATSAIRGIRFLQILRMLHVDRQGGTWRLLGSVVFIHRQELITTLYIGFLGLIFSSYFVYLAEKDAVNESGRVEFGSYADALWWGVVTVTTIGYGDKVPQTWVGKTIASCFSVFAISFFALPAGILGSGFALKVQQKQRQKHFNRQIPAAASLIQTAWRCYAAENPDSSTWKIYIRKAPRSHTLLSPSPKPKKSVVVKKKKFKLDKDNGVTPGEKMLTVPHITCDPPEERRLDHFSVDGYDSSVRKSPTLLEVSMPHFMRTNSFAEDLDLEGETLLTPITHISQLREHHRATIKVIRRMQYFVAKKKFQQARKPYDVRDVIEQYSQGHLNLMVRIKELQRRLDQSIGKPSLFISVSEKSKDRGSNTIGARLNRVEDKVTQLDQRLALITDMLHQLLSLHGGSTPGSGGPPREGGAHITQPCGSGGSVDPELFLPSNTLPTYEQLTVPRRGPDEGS
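assay system = KCNQ1-transfected CHO-K1 cells | medium = assay buffer with matched DMSO | probe or stimulus = depolarizing K+/Tl+ stimulus, K2SO4 and Tl2SO4 each 12.5 mM in 5x stock | dosing = single dose | incubation = dye 90 min, compound 20 min, room temperature | detection = kinetic FluxOR fluorescence, 10 s baseline plus 110 s post-stimulus | evaluation = ratio B score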
KCNQ1 block: inhibitors of human KCNQ1 channel, primary screen, cell-based, thallium flux, high-throughput; B-score at 10 µM; Potassium voltage-gated channel subfamily KQT member 1 (Homo sapiens), P51787; AID 2642, 2010; 310,000 tested, 1.3% active; CHO-K1 KCNQ1, FluxOR thallium flux fluorescence; active compounds read high;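 active means compounds whose thallium flux B-score, printed positive for inhibition, exceeds three library SD while starting fluorescence stays within three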;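 further: channel opened by potassium depolarization with thallium stimulus after 20 min compound exposure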
KCNK3 inh: human KCNK3 channel inhibitors, primary screen, CHO cells, FluxOR thallium flux, B-score; Potassium channel subfamily K member 3 (Homo sapiens), O14649; FluxOR fluorescence; active compounds read low; B-score at 10 µM; 340,000 tested, 0.84% active;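 active means B-score under library mean minus 4 SD, starting fluorescence ratio at most library mean plus 5 SD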;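 further: more negative B-score means stronger inhibition of thallium flux through KCNK3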
KCNK9 block: KCNK9 potassium channel inhibitors, primary screen, HEK293 cells, thallium flux; FluxOR thallium flux fluorescence; active compounds read low; Potassium channel subfamily K member 9 (Homo sapiens), Q9NPC2; 310,000 tested, 1.2% active; B-score at 10 µM; AID 488922, 2010;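 active means ratio B-score over 3 SD below the library mean, with starting fluorescence within 5 SD of its mean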;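 further: negative B-score means less thallium flux so channel inhibition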
* hit, by the source's call; i = inactive; . = no result shown.

SMILES | hERG protect | KCNQ1 pot | KCNQ1 block | KCNK3 inh | KCNK9 block
N#Cc1ccccc1OCC(=O)OCC(=O)c1ccc2c(c1)NC(=O)CO2 | 5.4* | i | i | i | i
O=C(NN1C(=O)CSC1=S)C(=O)NN1C(=O)CSC1=S | 5.2* | i | i | i | i
CC(C(=O)OCC(=O)NC1CCCCC1)N1C(=O)c2ccccc2C1=O (stereo unspecified) | . | . | . | i | .
CC(C)CNC(=O)c1nn(Cc2ccccc2)c(=O)c2ccccc12 | -3.4 | i | i | i | i
CCOc1cc(N2CCOCC2)c(OCC)cc1NC(=O)Cn1nc(C)c([N+](=O)[O-])c1C | 8.3* | i | i | i | i
COc1cc(C)c(NC(=S)Nc2ccc(Cl)c(Cl)c2)cc1OC | -18.2 | i | 6* | i | i
CCN(CC)CC(=O)Nc1ccc2c(c1)N(C(=O)CN(CC)CC)c1ccccc1CC2 | -5.9 | i | i | i | i
O=C(Nc1cccc(Cl)c1N1CCCC1)c1cc2ccccc2o1 | -13.1 | i | i | i | i
Cn1nnnc1SCC(=O)N1c2ccccc2Sc2ccc(Cl)cc21 | . | . | . | -10.3* | .
CN(CC(=O)Nc1ccccc1C(=O)NC1CC1)Cc1ccc(Cl)s1 | . | . | . | i | .
Cc1[nH]c2ccccc2c1C(=O)C(C)OC(=O)C1CCC1 (stereo unspecified) | -8.6 | i | i | i | i
Cc1sc2ncnc(N3CCC(C(=O)Nc4ccc(Cl)c(Cl)c4)CC3)c2c1C | . | . | . | -10.2* | .
O=C1C=CC(=O)N1CCCCCCCCCCN1C(=O)C=CC1=O | . | . | . | i | .
CNC(=O)CN(c1cccc2ccccc12)S(C)(=O)=O | 7.0* | i | i | i | i
CCOc1ccc(-n2c(=S)sc3c(=O)n(-c4ccccc4)c(SC)nc32)cc1 | -3.1 | 8* | i | i | i
CCOc1ccc(OCC)c(NC(=O)CN2CCN(c3cc(C)ccc3C)CC2)c1 | -11.0 | i | 6* | i | i
CCOC(=O)c1ccc(Oc2nc(N(C)C)nc(N(C)C)n2)cc1 | -1.2 | i | i | i | i
COCCNC(=O)/C(C#N)=C1\N=C(NC(=O)c2cccs2)c2ccccc21 | -1.8 | i | i | i | i
CCCn1c(=O)c(C(=O)NCCc2ccccc2)c(O)c2ccccc21 | -3.1 | i | 10* | i | i
CN(CC(=O)Nc1c(Cl)cccc1Cl)C(=O)c1ccccc1Cc1ccccc1 | -15.4 | i | i | i | i
CCCNS(=O)(=O)c1ccc(Oc2ncc(C(F)(F)F)cc2Cl)cc1 | -9.0 | i | i | i | i
Cc1ccc(S(=O)(=O)N(Cc2n[nH]c(=S)n2-c2ccccc2)c2cccc(Cl)c2)cc1 | -19.3 | i | 6* | i | i
CC(C)/C(=N\NC(=O)Nc1ccccc1)c1ccccc1 | -8.1 | i | i | i | i
Cc1ccc(NS(=O)(=O)c2cc(C(=O)Nc3cccc([N+](=O)[O-])c3)ccc2C)cc1 | -2.8 | i | i | i | -6.77*
C=CCn1c(C)cc(C2=NNC(=NC(C)(C)C)SC2)c1C | -12.4 | i | 8* | i | i
SMILES | hERG protect | KCNQ1 pot | KCNQ1 block | KCNK3 inh | KCNK9 block
CCNc1nc(CSc2ccccc2)nc2sc(C)c(C)c12 | -4.2 | i | i | i | i
Cc1ccc(SCCNC(=O)c2ccc(C)c([N+](=O)[O-])c2)cc1 | -14.8 | i | i | i | i
COc1ccccc1-c1cnnc(N/N=C/c2ccc(-c3cccc(Br)c3)o2)n1 | -6.4 | i | i | i | -6.82*
CC1C(=O)C(C)C(c2cc(Br)ccc2O)NC1c1cc(Br)ccc1O (stereo unspecified) | . | . | . | i | .
O=C(NCCNC(=O)c1ccccn1)c1ccccc1 | -5.5 | i | i | i | i
O=C(c1ccco1)N1CCCC(Nc2ccc3c(c2)OCCO3)C1 (stereo unspecified) | 0.5 | i | i | i | i

High-throughput results: PubChem, Johns Hopkins Ion Channel Center
